# Measured values pooled from the literature.
# PIK3CB: Phosphatidylinositol 4,5-bisphosphate 3-kinase catalytic subunit beta isoform (PIK3CB, Homo sapiens, UniProt P42338)
# Histone acetyltransferase KAT6B: Histone acetyltransferase KAT6B (Homo sapiens, UniProt Q8WYB5)
# DNA polymerase catalytic subunit: DNA polymerase catalytic subunit (Human cytomegalovirus, UniProt P08546)
# PIK3CA: Phosphatidylinositol 4,5-bisphosphate 3-kinase catalytic subunit alpha isoform (PIK3CA, Homo sapiens, UniProt P42336)
# NOX5: NADPH oxidase 5 (NOX5, Homo sapiens, UniProt Q96PH1)
# KDR: Vascular endothelial growth factor receptor 2 (KDR, Homo sapiens, UniProt P35968)
# Trpm7: Transient receptor potential cation channel subfamily M member 7 (Trpm7, Mus musculus, UniProt Q923J1)
SMILES,target,assay,conditions,IC50 [nM]
Cc1nc(N(C)c2ccc3c(c2)/C(=C/c2ccccc2Cl)C(=O)N3C)c2ccccc2n1,PIK3CB,"enzyme activity, inhibitor, ADP detection",,117
CCCOc1ccccc1S(=O)(=O)NC(=O)c1cc2c(C)cc(OC)cc2o1,Histone acetyltransferase KAT6B,"enzyme activity, inhibitor, TR-FRET",,61
CN(C)C(=O)CN1CCN(c2cnc3c(cc(C(=O)NCc4ccc(Cl)cc4)c(=O)n3CC(=O)N3CC(C)(F)C3)n2)C1=O,DNA polymerase catalytic subunit,"enzyme activity, inhibitor",,328
COc1cc2ncnc(Nc3ccc4c(c3)/C(=C/c3cccc(Cl)c3)C(=O)N4C)c2cc1OC,PIK3CB,"enzyme activity, inhibitor, ADP detection",,110
O=c1oc(-c2cccnc2)nc2ccccc12,"Cathepsin G (CTSG, Homo sapiens, UniProt P08311)","enzyme activity, inhibitor, absorbance",pH 7.4,4900
Cc1nc(Nc2ccc3c(c2)C(C)(C)C(=O)N3C)c2ccccc2n1,PIK3CA,"enzyme activity, inhibitor, ADP detection",,164
COc1cnc2c(cc(C(=O)NCc3ccc(Cl)cc3)c(=O)n2CC(=O)N2CC(C)(F)C2)n1,DNA polymerase catalytic subunit,"enzyme activity, inhibitor",,954
COc1cc(C)c2cc(C(=O)NS(=O)(=O)c3ccc(-c4ccccc4)cc3)oc2c1,Histone acetyltransferase KAT6B,"enzyme activity, inhibitor, TR-FRET",,161
Cc1coc2c1C(=O)C(=O)c1c-2ccc2c1CCCC2(C)C,NOX5,"enzyme activity, inhibitor",,1900
Cc1nc(Nc2ccc3c(c2)C(C)(C)C(=O)N3)c2ccccc2n1,PIK3CA,"enzyme activity, inhibitor, ADP detection",,195
CCOc1cccc(-c2cccc(Cl)c2)c1S(=O)(=O)NC(=O)c1cc2c(C)cc(OC)cc2o1,Histone acetyltransferase KAT6B,"enzyme activity, inhibitor, TR-FRET",,25
O=C(O)Cc1csc(NC(=O)c2cc3ccccc3[nH]2)n1,KDR,"enzyme activity, inhibitor, ELISA",,1210
Cc1coc2c1C(=O)C(=O)c1c-2ccc2c(C)cccc12,NOX5,"enzyme activity, inhibitor",,3900
Cc1nc(N(Cc2ccccc2)c2ccc3c(c2)/C(=C/c2ccccc2)C(=O)N3Cc2ccccc2)c2ccccc2n1 (mixture of isomers),PIK3CA,"enzyme activity, inhibitor, ADP detection",,9.11
CC1(F)CN(C(=O)Cn2c(=O)c(C(=O)NCc3ccc(Cl)cc3)cc3nc(N4CCCC4=O)cnc32)C1,DNA polymerase catalytic subunit,"enzyme activity, inhibitor",,207
N#Cc1ccc(COC[C@H]2O[C@@H](n3c(NCc4ccc(Cl)c(Cl)c4)nc4c(N)ncnc43)[C@H](O)[C@@H]2O)cc1,Trpm7,calcium signal,,300
CC(=NNC(=O)c1ccncc1)c1ccc(Nc2nnc(-c3ccc(Cl)cc3)c3ccccc23)cc1,KDR,"cell-free assay, inhibitor",,148
COc1cc2ncnc(Nc3ccc4c(c3)/C(=C/c3ccccc3)C(=O)N4C)c2cc1OC,PIK3CB,"enzyme activity, inhibitor, ADP detection",,506
c1ccc2c(c1)CCC[C@H]2Nc1nc2ccccc2[nH]1,Trpm7,calcium signal,,1130
COc1cc(C)c2cc(C(=O)NS(=O)(=O)c3ccccc3OC)oc2c1,Histone acetyltransferase KAT6B,"enzyme activity, inhibitor, TR-FRET",,68
O=C(Nc1ccccc1)Nc1ccc(Oc2nnc(-c3ccc(Cl)cc3)c3ccccc23)cc1,KDR,"cell-free assay, inhibitor",,195
CCOc1ccc2cc(C(=O)NS(=O)(=O)c3ccccc3-c3ccccc3)oc2c1,Histone acetyltransferase KAT6B,"enzyme activity, inhibitor, TR-FRET",,3020
Cc1coc2c1C(=O)C(=O)c1c-2ccc2c1CCCC2(C)CO (stereo not drawn),NOX5,"enzyme activity, inhibitor",,5200
COc1cc(C)c2cc(C(=O)NS(=O)(=O)c3ccc(C)cc3-c3ccccc3)oc2c1,Histone acetyltransferase KAT6B,"enzyme activity, inhibitor, TR-FRET",,41
COc1cc2ncnc(N(C)c3ccc4c(c3)/C(=C/c3cccc(Cl)c3)C(=O)N4C)c2cc1OC,PIK3CA,"enzyme activity, inhibitor, ADP detection",,> 1000
COc1cc(C)c2cc(C(=O)NS(=O)(=O)c3ccc(Cl)cc3)oc2c1,Histone acetyltransferase KAT6B,"enzyme activity, inhibitor, TR-FRET",,237
Cc1nc(Nc2ccc3c(c2)/C(=C/c2ccccc2Cl)C(=O)N3)c2ccccc2n1,PIK3CA,"enzyme activity, inhibitor, ADP detection",,27.7
